In experiment [1] the test system is Rattus norvegicus. Briefly: Antiinflammatory activity in Sprague-Dawley rat assessed as inhibition of carrageenan-induced foot paw oedema at 200 mg/kg, ip after 2 hrs by plethysmometer analysis relative to control. The format is functional. The conditions noted are these: for inhibition in vivo at 200 mg/kg: route intraperitoneal. In a few lines: (§1)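 Male Sprague–Dawley rats (250 g), fasted at least 16 h with water available. Compounds were given i.p. as a 1 mL suspension in 0.5% methyl cellulose; controls received vehicle. Paw volume was read by water-displacement plethysmometer before treatment and 1 and 2 h after. Activity (%) = (1 − D/C) × 100, where D and C are paw-volume changes in treated and control rats; mean ± SEM, n = 4–6.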

Experiment [2] relates to Rattus norvegicus. Kind of experiment: Antiinflammatory activity in Sprague-Dawley rat assessed as inhibition of carrageenan-induced foot paw oedema at 200 mg/kg, ip after 1 hr by plethysmometer analysis relative to control. The format is functional. The conditions noted are these: for inhibition in vivo at 200 mg/kg: route intraperitoneal. The method, boiled down:
as §1

The target of experiment [3] is T1, Prostaglandin G/H synthase 1 (Ovis aries, UniProt P05979).
T1 sequence (P05979 whole entry): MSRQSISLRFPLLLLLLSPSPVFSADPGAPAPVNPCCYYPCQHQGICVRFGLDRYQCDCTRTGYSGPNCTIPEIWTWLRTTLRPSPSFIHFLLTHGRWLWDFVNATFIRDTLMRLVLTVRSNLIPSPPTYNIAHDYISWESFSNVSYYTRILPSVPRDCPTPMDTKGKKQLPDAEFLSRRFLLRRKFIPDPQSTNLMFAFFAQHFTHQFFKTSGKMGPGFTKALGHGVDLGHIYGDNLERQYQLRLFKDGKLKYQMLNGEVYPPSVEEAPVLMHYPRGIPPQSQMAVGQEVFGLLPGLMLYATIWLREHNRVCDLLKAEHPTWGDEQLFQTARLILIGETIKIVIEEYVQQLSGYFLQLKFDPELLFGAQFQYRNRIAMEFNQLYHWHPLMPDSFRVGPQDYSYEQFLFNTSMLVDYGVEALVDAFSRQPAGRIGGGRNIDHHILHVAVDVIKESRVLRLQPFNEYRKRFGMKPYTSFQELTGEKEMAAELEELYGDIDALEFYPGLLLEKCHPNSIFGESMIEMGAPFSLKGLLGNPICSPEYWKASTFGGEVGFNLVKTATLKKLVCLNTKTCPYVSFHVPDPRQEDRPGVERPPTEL
Kind of experiment: Inhibition of ovine COX1 assessed as PGF2alpha production from PGH2 after 5 mins by enzyme immunoassay. In a few lines:
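Ovine COX-1 in reaction buffer with 2 mM phenol and heme, preincubated with six test concentrations (1 mL final) for 5 min at 37 °C. Arachidonic acid was then added and the reaction stopped with 1 M HCl after 2 min. Prostanoids were reduced with stannous chloride and quantified by competitive acetylcholinesterase-tracer EIA (Ellman's reagent, 410 nm). IC50 came from concentration–inhibition curves, duplicate determinations.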

Experiment [4] has as its system Rattus norvegicus. Briefly: Antiinflammatory activity in Sprague-Dawley rat assessed as inhibition of carrageenan-induced foot paw oedema at 100 mg/kg, ip after 1 hr by plethysmometer analysis relative to control. Particulars: route intraperitoneal. The format is functional. In a few lines: as §1
In experiment [5] the test system is Rattus norvegicus. Kind of experiment: Antiinflammatory activity in ip dosed Sprague-Dawley rat assessed as inhibition of carrageenan-induced foot paw oedema after 2 hrs by plethysmometer analysis. The format is functional. The method, boiled down:
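Rat carrageenan paw oedema: male Sprague–Dawley rats (250 g), fasted ≥16 h, dosed i.p. with a 1 mL suspension in 0.5% methyl cellulose. Paw swelling was measured by plethysmometer water displacement, and percent inhibition was taken against vehicle controls.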

The test system of experiment [6] is Rattus norvegicus. Kind of experiment: Antiinflammatory activity in Sprague-Dawley rat assessed as inhibition of carrageenan-induced foot paw oedema at 100 mg/kg, ip after 2 hrs by plethysmometer analysis relative to control. The format is functional. Particulars: route intraperitoneal. In a few lines:
as §1

Experiment [7] concerns the target T2, Prostaglandin G/H synthase 1 (Ovis aries) (UniProt P05979).
T2 sequence (whole entry): T1 sequence (P05979 whole entry)
Briefly: Inhibition of ovine COX1 assessed as PGF2alpha production from PGH2 at 100 uM after 5 mins by enzyme immunoassay. In a few lines: (§2)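 Enzyme (ovine COX-1) with heme in buffer containing 2 mM phenol was preincubated with the test compound for 5 min at 37 °C, then given arachidonic acid for 2 min before quenching with 1 M HCl. Products were reduced with stannous chloride and measured by competitive PG-tracer EIA at 410 nm. Percent inhibition was calculated against control incubations.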

The target in experiment [8] is T2, Prostaglandin G/H synthase 1 (Ovis aries). Kind of experiment: Inhibition of ovine COX1 assessed as PGF2alpha production from PGH2 at 0.5 uM after 5 mins by enzyme immunoassay. In a few lines: as §2

Active and inactive are the calls of the source. No cut-off for these calls is given here. Some results are limits rather than exact numbers.

Consider `O=C1CCCC/C1=C\c1c(C(F)(F)F)nn(-c2ccccc2)c1-c1ccc(Cl)cc1`, for which the inhibition in vivo at 200 mg/kg in experiment [1] worked out at 23.9%; in experiment [2] it was 33.7%. Besides, in experiment [3], the IC50 was above 50 µM.

`COc1ccc(N/N=C2/C(c3ccc(Cl)cc3)=NN=C2C(F)(F)F)cc1`: the inhibition entry in experiment [1] and in experiment [2] was “inactive” throughout. The IC50 in experiment [3] was above 50 µM.

Take `O=C(/C(=N\Nc1cc(C(F)(F)F)cc(C(F)(F)F)c1)C(=O)C(F)(F)F)c1ccc(Cl)cc1`: the figures for the inhibition in vivo at 100 mg/kg in experiment [4] and in experiment [6] were 33% and 59%, respectively. For the same molecule, the ED50 in experiment [5] is 112 mg/kg. Moreover, the results for the inhibition in vivo at 200 mg/kg in experiment [1] and in experiment [2] were 88.4% and 80%, respectively. The IC50 in experiment [3] is above 50 µM.

Regarding `O=C(/C(=N\Nc1ccc(Cl)cc1)C(=O)C(F)(F)F)c1ccc(Cl)cc1`, the inhibition in vivo at 200 mg/kg in experiment [1] stood at 35.2%; in experiment [2] it was 26.7%. In experiment [3], the IC50 is above 50 µM.

Turning to `O=C1CCC/C1=C\c1c(C(F)(F)F)nn(-c2ccccc2)c1-c1ccc(Cl)cc1`, the inhibition in vivo at 100 mg/kg in experiment [4] worked out at 37%; in experiment [6], 67%. Further, the ED50 in experiment [5] is 118 mg/kg. Moreover, the inhibition in vivo at 200 mg/kg in experiment [1] is 82%; in experiment [2], 80.7%. Further, the IC50 in experiment [3] is above 50 µM.

In the case of `O=[N+]([O-])c1ccc(N/N=C2/C(c3ccc(Cl)cc3)=NN=C2C(F)(F)F)cc1`, the inhibition in vivo at 200 mg/kg in experiment [1] turned out to be 7%; in experiment [2], 4%. The IC50 in experiment [3] is above 50 µM.

As for `O=Cc1c(C(F)(F)F)nn(-c2ccccc2)c1-c1ccc(Cl)cc1`, the inhibition in vivo at 100 mg/kg is 24.1% in experiment [4] and 40.3% in experiment [6]. Further, the ED50 in experiment [5] stood at 190 mg/kg. In addition, the inhibition in vivo at 200 mg/kg in experiment [1] was determined as 59.1%; in experiment [2] it was 75%. Besides, the IC50 in experiment [3] is above 50 µM.

`O=C(/C=C/c1c(C(F)(F)F)nn(-c2ccccc2)c1-c1ccc(Cl)cc1)c1ccccc1`: the inhibition in vivo at 200 mg/kg in experiment [1] was determined as 2.6%; in experiment [2] it was 1.8%. The IC50 in experiment [3] is above 50 µM.

`COc1ccc(N/N=C(\C(=O)c2ccc(Cl)cc2)C(=O)C(F)(F)F)cc1`: the inhibition in vivo at 100 mg/kg in experiment [4] stood at 0%; in experiment [6], 3.8%. For the same molecule, in experiment [5], the ED50 was determined as 240 mg/kg. Further, the results for the inhibition in experiment [7] and in experiment [8] were 25% and 31%, respectively. Also, the inhibition in vivo at 200 mg/kg in experiment [1] amounted to 42.2%; in experiment [2], 27.6%. For the same molecule, the IC50 in experiment [3] is above 50 µM.

For `FC(F)(F)C1=NN=C(c2ccc(Cl)cc2)/C1=N/Nc1cc(C(F)(F)F)cc(C(F)(F)F)c1`, the results for the inhibition in vivo at 100 mg/kg in experiment [4] and in experiment [6] were 3.4% and 17.3%, respectively. Further, the inhibition in vivo at 200 mg/kg in experiment [1] came to 28.8%; in experiment [2] it was 40.8%. The IC50 in experiment [3] was above 50 µM.

In the case of `O=C(/C(=N\Nc1ccccc1Cl)C(=O)C(F)(F)F)c1ccc(Cl)cc1`, the results for the inhibition in vivo at 100 mg/kg in experiment [4] and in experiment [6] were 0% and 19.3%, respectively. For the same molecule, the ED50 in experiment [5] turned out to be 260 mg/kg. Besides, the inhibition in experiment [7] turned out to be 25%; in experiment [8], 31%. The figures for the inhibition in vivo at 200 mg/kg in experiment [1] and in experiment [2] were 41.7% and 47.1%, respectively. Moreover, the IC50 in experiment [3] was above 50 µM.

In the case of `CCN1CCC(=O)/C(=C/c2c(C(F)(F)F)nn(-c3ccccc3)c2-c2ccc(Cl)cc2)C1`, the inhibition in vivo at 100 mg/kg in experiment [4] amounted to 41%; in experiment [6], 64%. The ED50 in experiment [5] amounted to 120 mg/kg. Moreover, the inhibition in vivo at 200 mg/kg was 89.7% in experiment [1] and 80% in experiment [2]. Also, the IC50 in experiment [3] is above 50 µM.

As to `O=C(/C(=N\Nc1ccc(Br)cc1)C(=O)C(F)(F)F)c1ccc(Cl)cc1`, the figures for the inhibition in vivo at 100 mg/kg in experiment [4] and in experiment [6] were 0% and 13.9%, respectively. The ED50 in experiment [5] came out at 280 mg/kg. Also, the inhibition in vivo at 200 mg/kg in experiment [1] worked out at 33.8%; in experiment [2] it was 35%. Besides, the IC50 in experiment [3] was above 50 µM.

For the molecule `FC(F)(F)C1=NN=C(c2ccc(Cl)cc2)/C1=N/Nc1ccccc1Cl`, the inhibition in vivo at 200 mg/kg in experiment [1] is 15.1%; in experiment [2], 38.4%. In addition, the concentration for half-maximal inhibition (IC50) in experiment [3] was above 50 µM.

In the case of `O=C(/C(=N\Nc1ccc([N+](=O)[O-])cc1)C(=O)C(F)(F)F)c1ccc(Cl)cc1`, the inhibition in vivo at 100 mg/kg was found to be 0% in experiment [4] and 17.9% in experiment [6]. For the same molecule, the ED50 in experiment [5] stood at 170 mg/kg. Moreover, the results for the inhibition in experiment [7] and in experiment [8] were 25% and 31%, respectively. Also, the results for the inhibition in vivo at 200 mg/kg in experiment [1] and in experiment [2] were 57.3% and 35.8%, respectively. In experiment [3], the IC50 was above 50 µM.

Consider `O=C(/C=C/c1c(C(F)(F)F)nn(-c2ccccc2)c1-c1ccc(Cl)cc1)c1ccc(Cl)cc1`, for which the inhibition in vivo at 200 mg/kg in experiment [1] was determined as 4.4%; in experiment [2], 1.5%. Moreover, in experiment [3], the IC50 is above 50 µM.

Turning to `CN1CCC(=O)/C(=C/c2c(C(F)(F)F)nn(-c3ccccc3)c2-c2ccc(Cl)cc2)C1`, the inhibition in vivo at 200 mg/kg turned out to be 20.3% in experiment [1] and 6.7% in experiment [2]. Besides, the IC50 in experiment [3] was above 50 µM.

In the case of `O=C(O)Cc1ccccc1Nc1c(Cl)cccc1Cl` [DICLOFENAC SODIUM], the inhibition in vivo at 100 mg/kg in experiment [4] came out at 88.5%; in experiment [6], 89.5%.

Regarding `FC(F)(F)C1=NN=C(c2ccc(Cl)cc2)/C1=N/Nc1ccc(Cl)cc1`, the inhibition in vivo at 200 mg/kg came to 9.1% in experiment [1] and 8.1% in experiment [2]. For the same molecule, in experiment [3], the IC50 is above 50 µM.

Consider `FC(F)(F)C1=NN=C(c2ccc(Cl)cc2)/C1=N/Nc1ccc(Br)cc1`, for which the results for the inhibition in vivo at 100 mg/kg in experiment [4] and in experiment [6] were 17.5% and 31.3%, respectively. Also, the 50% effective dose (ED50) in experiment [5] came out at 180 mg/kg. Further, the inhibition in vivo at 200 mg/kg in experiment [1] came to 52.1%; in experiment [2] it was 26.3%. In experiment [3], the IC50 is above 50 µM.

The record behind these values is ChEMBL document CHEMBL1777799, “Design, synthesis, and biological evaluation of substituted hydrazone and pyrazole derivatives as selective COX-2 inhibitors: Molecular docking study” (Bioorg Med Chem, 2011).
